pEC50, pKi: −log10 of the molar value. “And” between values parts separate entries of the source, which are not always exact repeats. Identical values can stand only once. Like-named read-outs stand apart in the source and are kept apart here.
Columns and labels:
mice [1] = test: Head twitch response; format: in vivo, mouse; conditions: for HTR response: 15 min period
5-HT2B receptor [2] = target: T1, 5-HT2B receptor (Homo sapiens, UniProt P41595); test: G protein; format: cell-based
5-HT2A receptor [3] = target: T2, 5-HT2A receptor (Homo sapiens, UniProt P28223); test: G protein; format: cell-based; conditions: for decrease in potency versus the alpha-methyl (DOx) counterpart: Gq dissociation (Gq versus G11 for Ariadne/DOM)
Target sequence in this assay (P28223 whole entry): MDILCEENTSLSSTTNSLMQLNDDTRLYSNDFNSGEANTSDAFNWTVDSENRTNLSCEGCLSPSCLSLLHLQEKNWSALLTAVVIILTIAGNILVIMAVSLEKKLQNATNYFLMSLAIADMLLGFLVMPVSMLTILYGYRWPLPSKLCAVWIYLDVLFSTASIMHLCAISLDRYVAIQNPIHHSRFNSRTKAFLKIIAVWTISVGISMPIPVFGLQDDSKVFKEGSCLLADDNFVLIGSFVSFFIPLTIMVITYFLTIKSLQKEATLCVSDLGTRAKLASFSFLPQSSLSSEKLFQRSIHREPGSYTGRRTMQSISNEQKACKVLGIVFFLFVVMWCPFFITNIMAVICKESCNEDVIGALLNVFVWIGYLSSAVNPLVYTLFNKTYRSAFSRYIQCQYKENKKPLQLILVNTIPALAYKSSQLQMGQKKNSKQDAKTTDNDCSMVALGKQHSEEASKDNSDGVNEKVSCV

5-HT2A receptor [4] = target: T2, 5-HT2A receptor; test: β-arrestin2 recruitment BRET assay; format: cell-based; conditions: for efficacy: normalized to 5-HT
Target sequence in this assay (P32121 whole entry): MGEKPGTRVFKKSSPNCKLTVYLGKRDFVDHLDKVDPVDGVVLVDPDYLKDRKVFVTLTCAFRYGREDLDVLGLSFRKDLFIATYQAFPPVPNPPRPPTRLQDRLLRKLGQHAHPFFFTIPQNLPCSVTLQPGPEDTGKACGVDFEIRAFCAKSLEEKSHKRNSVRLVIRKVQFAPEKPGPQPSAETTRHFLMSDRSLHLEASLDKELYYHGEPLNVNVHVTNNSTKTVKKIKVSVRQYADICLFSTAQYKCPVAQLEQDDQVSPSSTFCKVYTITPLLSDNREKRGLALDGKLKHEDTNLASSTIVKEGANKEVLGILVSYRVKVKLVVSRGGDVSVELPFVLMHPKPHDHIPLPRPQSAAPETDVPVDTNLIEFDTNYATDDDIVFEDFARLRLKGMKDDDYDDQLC
Target sequence in this assay (P28223 whole entry): as the sequence (P28223 whole entry) above

5-HT2A receptors [5] = conditions: cited from earlier work
5-HT2A receptors [6] = conditions: cited from earlier work; remark: listed apart in the source
5-HT2A receptor [7] = target: T2, 5-HT2A receptor; test: Radioligand displacement assay; format: binding; conditions: standard radioligand 125I-DOI
Target sequence in this assay (P28223 whole entry): as above

5-HT2A receptor [8] = target: T2, 5-HT2A receptor; test: Calcium flux assay; format: cell-based
How it was run: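 Flp-In 293 T-Rex cells stably carry tetracycline-inducible human 5-HT2A or 5-HT2C. Expression is induced with tetracycline (2 ug/mL) the day before, with about 7,500 cells/well in 1% dialyzed FBS. Cells are loaded with Fluo-4 Direct for 1 h at 37°C in HBSS/20 mM HEPES pH 7.4 with 2.5 mM probenecid, then held 15 min at RT. Fluorescence is read 10 s baseline, then 5-10 min after drug. Peak fold-over-basal or AUC is normalized to % 5-HT, with EC50/Emax from nonlinear regression.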
Target sequence in this assay (P28223 whole entry): as above

humans = conditions: cited from earlier work
rat smooth muscle = conditions: compared to serotonin and (R)-DOM ref 11; cited from earlier work
[9] = target: serotonin transporter (SERT) (Homo sapiens, UniProt P31645); test: SafetyScreen44 broad screen; format: binding; conditions: 10 uM
serotonin transporter (SERT), sequence (P31645 whole entry): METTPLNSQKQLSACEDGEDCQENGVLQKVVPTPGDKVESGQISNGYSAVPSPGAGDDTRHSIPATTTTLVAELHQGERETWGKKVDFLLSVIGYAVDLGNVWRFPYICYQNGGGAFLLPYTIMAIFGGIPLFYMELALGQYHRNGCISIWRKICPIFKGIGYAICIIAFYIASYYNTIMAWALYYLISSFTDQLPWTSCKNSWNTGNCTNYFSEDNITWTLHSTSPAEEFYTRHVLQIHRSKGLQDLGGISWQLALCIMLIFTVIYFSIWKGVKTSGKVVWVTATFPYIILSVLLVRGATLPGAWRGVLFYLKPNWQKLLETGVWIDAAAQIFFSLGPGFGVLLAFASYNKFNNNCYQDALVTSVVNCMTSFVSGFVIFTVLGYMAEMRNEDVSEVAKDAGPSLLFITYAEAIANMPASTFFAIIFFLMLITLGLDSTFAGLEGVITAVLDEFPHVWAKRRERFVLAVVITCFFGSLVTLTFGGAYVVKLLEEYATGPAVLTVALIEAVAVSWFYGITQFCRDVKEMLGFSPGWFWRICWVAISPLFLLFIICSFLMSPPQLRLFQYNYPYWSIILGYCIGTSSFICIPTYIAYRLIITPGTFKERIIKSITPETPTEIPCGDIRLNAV
How it was run: (§1)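 Broad binding screen of 44 targets (GPCRs, nuclear receptors, ion channels, monoamine transporters, enzymes) with racemic test compound at 10 uM. Read-out is % displacement of each target's standard radioligand. A positive hit is defined as more than 50% displacement.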

5-HT2B receptor [10] = target: T1, 5-HT2B receptor; test: SafetyScreen44 broad screen; format: binding; conditions: 10 uM Ariadne; positive hit threshold
How it was run: as §1

cats = conditions: in comparison to (R)-DOM ref 10; cited from earlier work
rats [11] = conditions: cited from earlier work
dopamine 2 receptor = dopamine 2 receptor (Homo sapiens, UniProt P14416); test: Activity at other aminergic receptors
dopamine 2 receptor, sequence (P14416 whole entry): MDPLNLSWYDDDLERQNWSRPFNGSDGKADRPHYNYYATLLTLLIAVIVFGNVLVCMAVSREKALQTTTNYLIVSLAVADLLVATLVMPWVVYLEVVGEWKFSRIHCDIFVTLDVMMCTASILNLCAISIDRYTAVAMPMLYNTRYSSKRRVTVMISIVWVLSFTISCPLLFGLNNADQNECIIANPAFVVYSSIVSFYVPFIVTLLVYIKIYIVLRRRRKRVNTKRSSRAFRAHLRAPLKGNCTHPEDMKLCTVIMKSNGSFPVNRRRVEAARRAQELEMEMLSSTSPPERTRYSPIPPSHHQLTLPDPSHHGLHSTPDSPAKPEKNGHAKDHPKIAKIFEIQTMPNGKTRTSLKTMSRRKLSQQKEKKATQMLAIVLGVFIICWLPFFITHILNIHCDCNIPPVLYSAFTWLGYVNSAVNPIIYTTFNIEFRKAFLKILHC

5-HT1F receptor = 5-HT1F receptor (Homo sapiens, UniProt P30939); test: 5-HTome G protein activation BRET screen; format: cell-based
How it was run: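 Human 5-HT receptors (12 in the panel) are tested by G protein-dissociation BRET2. Cells are reverse-transfected about 48 h before assay with receptor:Gα-Rluc8:Beta:GFP2-γ (TRUPATH) at 1:1:1:1 and plated in 1% dFBS. Drug is added in HBSS/20 mM HEPES pH 7.4 with 0.3% BSA and 0.03% ascorbic acid, then incubated 60 min at 37°C. Coelenterazine 400a is 5 uM final. The 510/400 ratio is normalized to % positive control, with EC50/Emax from log(agonist) vs response. Three independent experiments in triplicate.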

adrenergic receptors = test: Activity at other aminergic receptors; conditions: no/low activity
dopamine 1 receptor = dopamine 1 receptor (Homo sapiens, UniProt P21728); test: Activity at other aminergic receptors
dopamine 1 receptor, sequence (P21728 whole entry): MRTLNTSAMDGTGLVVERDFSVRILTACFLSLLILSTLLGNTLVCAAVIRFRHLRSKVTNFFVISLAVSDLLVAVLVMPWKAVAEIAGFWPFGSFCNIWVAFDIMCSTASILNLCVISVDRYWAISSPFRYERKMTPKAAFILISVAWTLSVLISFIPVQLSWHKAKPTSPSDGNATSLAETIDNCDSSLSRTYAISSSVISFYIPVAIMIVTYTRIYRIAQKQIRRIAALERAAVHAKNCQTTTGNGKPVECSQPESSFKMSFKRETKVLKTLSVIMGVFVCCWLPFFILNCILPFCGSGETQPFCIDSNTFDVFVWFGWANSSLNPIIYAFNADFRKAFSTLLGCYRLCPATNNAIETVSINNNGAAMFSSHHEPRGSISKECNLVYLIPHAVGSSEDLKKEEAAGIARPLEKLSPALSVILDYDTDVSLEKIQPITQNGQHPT

5-HT2A receptor [12] = target: T2, 5-HT2A receptor; test: SafetyScreen44 broad screen; format: binding; conditions: 10 uM Ariadne; positive hit threshold
How it was run: as §1
Target sequence in this assay (P28223 whole entry): as the sequence (P28223 whole entry) above

[13] = Brain and plasma pharmacokinetic evaluation; format: in vivo, mouse; conditions: brain and plasma PK
[14] = target: dopamine transporter (DAT) (Homo sapiens, UniProt Q01959); test: SafetyScreen44 broad screen; format: binding; conditions: 10 uM
dopamine transporter (DAT), sequence (Q01959 whole entry): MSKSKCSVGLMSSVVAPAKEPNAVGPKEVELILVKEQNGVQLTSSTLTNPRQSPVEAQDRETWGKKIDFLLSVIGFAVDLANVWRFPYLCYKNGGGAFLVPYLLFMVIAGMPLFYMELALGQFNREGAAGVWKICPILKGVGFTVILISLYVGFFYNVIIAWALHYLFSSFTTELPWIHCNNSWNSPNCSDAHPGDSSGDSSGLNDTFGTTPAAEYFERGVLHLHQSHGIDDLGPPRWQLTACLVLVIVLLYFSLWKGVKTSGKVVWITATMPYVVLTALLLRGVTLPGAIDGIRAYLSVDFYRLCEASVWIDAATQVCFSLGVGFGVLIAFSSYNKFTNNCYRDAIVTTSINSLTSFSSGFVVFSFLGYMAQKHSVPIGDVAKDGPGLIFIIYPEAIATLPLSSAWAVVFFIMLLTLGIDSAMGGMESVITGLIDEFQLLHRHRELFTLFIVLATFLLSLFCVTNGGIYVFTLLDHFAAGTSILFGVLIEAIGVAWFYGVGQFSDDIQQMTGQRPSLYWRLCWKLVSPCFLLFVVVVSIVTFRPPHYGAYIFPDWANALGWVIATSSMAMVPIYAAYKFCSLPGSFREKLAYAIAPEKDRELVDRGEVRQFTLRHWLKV
How it was run: as §1

5-HT2C receptor = target: T3, 5-HT2C receptor (Homo sapiens, UniProt P28335); test: G protein; format: cell-based
T3 sequence (P28335 33-458): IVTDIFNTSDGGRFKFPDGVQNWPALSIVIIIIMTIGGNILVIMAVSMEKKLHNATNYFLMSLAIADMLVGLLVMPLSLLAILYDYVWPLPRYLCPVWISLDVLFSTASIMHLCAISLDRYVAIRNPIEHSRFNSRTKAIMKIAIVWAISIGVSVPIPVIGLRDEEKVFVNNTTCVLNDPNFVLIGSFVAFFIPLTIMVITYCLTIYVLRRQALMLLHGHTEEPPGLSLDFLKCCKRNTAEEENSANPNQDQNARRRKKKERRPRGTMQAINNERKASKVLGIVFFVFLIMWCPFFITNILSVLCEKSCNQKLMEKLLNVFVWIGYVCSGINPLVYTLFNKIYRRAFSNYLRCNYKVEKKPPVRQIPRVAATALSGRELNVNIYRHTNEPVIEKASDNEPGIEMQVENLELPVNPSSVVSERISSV

rats [15] = conditions: cited from earlier work; remark: listed apart in the source
[16] = target: norepinephrine transporter (NET) (Homo sapiens, UniProt P23975); test: SafetyScreen44 broad screen; format: binding; conditions: 10 uM
norepinephrine transporter (NET), sequence (P23975 whole entry): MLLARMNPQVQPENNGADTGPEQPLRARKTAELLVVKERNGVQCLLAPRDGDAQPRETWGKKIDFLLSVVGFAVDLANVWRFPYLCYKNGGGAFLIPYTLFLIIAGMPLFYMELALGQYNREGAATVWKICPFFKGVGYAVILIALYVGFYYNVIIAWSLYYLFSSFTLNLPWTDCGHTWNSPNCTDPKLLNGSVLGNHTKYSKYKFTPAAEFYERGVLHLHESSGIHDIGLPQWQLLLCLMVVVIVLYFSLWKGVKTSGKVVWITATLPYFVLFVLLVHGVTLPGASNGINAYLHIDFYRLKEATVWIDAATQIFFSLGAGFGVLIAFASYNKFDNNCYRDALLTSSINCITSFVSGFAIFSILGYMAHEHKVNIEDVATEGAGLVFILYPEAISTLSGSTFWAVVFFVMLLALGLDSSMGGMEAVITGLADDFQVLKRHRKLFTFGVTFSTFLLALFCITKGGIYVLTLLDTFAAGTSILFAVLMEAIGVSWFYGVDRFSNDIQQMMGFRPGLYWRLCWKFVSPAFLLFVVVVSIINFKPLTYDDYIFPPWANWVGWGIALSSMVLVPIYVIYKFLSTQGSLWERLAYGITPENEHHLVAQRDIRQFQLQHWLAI
How it was run: as §1

mice [17] = test: Open field test; format: in vivo, mouse; conditions: mouse, in vivo
5-HT2C receptors = conditions: cited from earlier work
mice [18] = conditions: cited from earlier work
[19] = phosphoinositide turnover ref 40

T1 sequence (P41595 whole entry): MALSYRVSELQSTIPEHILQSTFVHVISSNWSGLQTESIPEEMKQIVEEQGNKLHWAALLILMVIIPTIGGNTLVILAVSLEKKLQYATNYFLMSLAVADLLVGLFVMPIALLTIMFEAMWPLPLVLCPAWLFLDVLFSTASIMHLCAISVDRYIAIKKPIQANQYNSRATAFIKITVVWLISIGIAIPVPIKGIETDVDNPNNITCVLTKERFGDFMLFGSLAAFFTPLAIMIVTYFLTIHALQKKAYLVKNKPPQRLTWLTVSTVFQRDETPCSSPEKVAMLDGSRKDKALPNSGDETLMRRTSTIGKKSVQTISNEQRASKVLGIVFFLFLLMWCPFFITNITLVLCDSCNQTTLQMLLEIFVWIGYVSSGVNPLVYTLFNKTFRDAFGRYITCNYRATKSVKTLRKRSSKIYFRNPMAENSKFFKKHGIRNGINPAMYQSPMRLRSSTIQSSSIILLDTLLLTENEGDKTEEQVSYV

CCC(N)Cc1cc(OC)c(COC)cc1OC (stereo not shown) [4C-MOM]
HTR response (mice [1]; s.c.): only residual HTR | potency at 5-HT2B compared to Ariadne (5-HT2B receptor [2]; Gq dissociation): twice as potent | less potent at 5-HT2A compared to Ariadne (5-HT2A receptor [3]; Gq dissociation): approximately 2 fold

CCCc1cc(OC)c(CC(N)CC)cc1OC (stereo not shown) [4C-Pr]
decrease in potency versus the alpha-methyl (DOx) counterpart (5-HT2A receptor [4]): 10 fold | drop in efficacy versus the alpha-methyl (DOx) counterpart (5-HT2A receptor [4]): 15% | loss in efficacy versus the alpha-methyl (DOx) counterpart (5-HT2A receptor [3]; Gq dissociation): 15% | decrease in potency versus the alpha-methyl (DOx) counterpart (5-HT2A receptor [3]): 20-30 fold

CCC(N)Cc1cc(OC)c(C(F)(F)F)cc1OC (stereo not shown) [4C-TFM]
HTR after pretreatment with 5-HT2A antagonist MDL100,907 (volinanserin) (mice [1]; MDL100907 0.01 and 0.032 mg/kg ip 15 min prior): completely inhibited

CCCC(N)Cc1cc(OC)c(C)cc1OC (stereo not shown) [5C-D]
HTR response (mice [1]; s.c.): indistinguishable from vehicle | decrease in potency relative to Ariadne (5-HT2A receptor [3]; Figure 3D signaling assays): ~ 2 fold | drop in efficacy relative to Ariadne (5-HT2A receptor [3]; Figure 3D signaling assays): ~ 15%

CCN(CC)CCc1c[nH]c2cc(F)ccc12 [6F-DET, 6-fluoro-diethyltryptamine]
Emax (5-HT2A receptors [5]; [19]): 63% | drop in efficacy versus DET (5-HT2A receptors [5]; [19]): 20% | weaker signaling potency (EC50 values) versus DET (5-HT2A receptors [5]; [19]): 6 fold | affinity for 5-HT2A receptors, DET versus 6F-DET (5-HT2A receptors [6]): nearly identical affinity

CC[C@H](N)Cc1cc(OC)c(C)cc1OC [(S)-Ariadne]
pKi (5-HT2A receptor [7]): 6.66 | pEC50 (5-HT2A receptor [8]; read-out: EC50 (calcium flux)): 6.88 | Emax (calcium flux) (5-HT2A receptor [8]; relative to 5-HT): 63%

CCC(N)Cc1cc(OC)c(C)cc1OC.Cl (stereo not shown) [Ariadne hydrochloride]
subjective effect (online experience report) (humans; 50 mg oral plus 25 mg at 90 min, person 77 kg ref 35): MDMA-like effect but no psychedelic effects

CCC(N)Cc1cc(OC)c(C)cc1OC (stereo not shown) [Ariadne, 2-amino-1-(2,5-dimethoxy-4-methylphenyl)-butane]
serotonergic-like spasmogenic effect (rat smooth muscle): weak serotonergic-like effect | activity at SERT [9]: essentially no activity | displacement of standard radioligands (5-HT2B receptor [10]): more than 50% | decrease in HTR count per 15 min compared to racemic DOPR (mice [1]; s.c.): > 3 fold | dose of peak (maximum) HTR (mice [1]; s.c.): 10 mg/kg | combined score of DOM-like behavioral features (cats): low combined score of DOM-like behavioral features | substitution for MDMA stimulus (rats [11]): full substitution for MDMA stimulus | pEC50 (dopamine 2 receptor): < 5.00 | decrease in potency versus the alpha-methyl (DOx) counterpart (5-HT2A receptor [4]): ~ 4.5 fold | efficacy (5-HT2A receptor [4]): 83% | selectivity of 5-HT2 agonism over 5-HT1F (5-HT1F receptor): 0.5-1 log | pEC50 (adrenergic receptors): < 5.00 | pEC50 (dopamine 1 receptor): < 5.00 | displacement of standard radioligands (5-HT2A receptor [12]): more than 50% | hallucinogenic / psychoactive effect (humans; 32 mg p.o. ref 6): no hallucinogenic effect but a mild threshold psychoactive effect | subjective effect (online experience report) (humans; 75 mg orally, male ref 36): mild MDMA-like effects, but no obvious hallucinogenic effect | subjective effect (online experience report) (humans; 125 mg orally, female ref 37): unique hybrid between MDMA-like and DOX/psychedelic-like activity | dose leading to discernable psychoactive effects (humans; aggregate of human data): > 50 mg | dose up to which no hallucinogenic effects were observed (humans; aggregate of human data): 100 to 300 mg | brain penetration [13]: high brain penetration | Emax (5-HT2B receptor [2]): > 70% | Emax (5-HT2A receptor [3]): > 70% | decrease in potency versus the alpha-methyl (DOx) counterpart (5-HT2A receptor [3]): 4-to-6 fold and 6 fold | Emax (5-HT2A receptor [3]; read-out: Emax (Gq)): 80% | activity at DAT [14]: essentially no activity | Emax (5-HT2C receptor): > 70% | substitution in LSD trained animals (rats [15]): substituted responding in LSD trained animals | activity at NET [16]: essentially no activity

CCN(CC)CCc1c[nH]c2ccccc12 [DET, diethyltryptamine]
Emax (5-HT2A receptors [5]; [19]): 82% | affinity for 5-HT2A receptors, DET versus 6F-DET (5-HT2A receptors [6]): nearly identical affinity

COc1cc(CC(C)N)c(OC)cc1I (stereo not shown) [DOI, reference compound]
increase in Gq dissociation potency compared to DOM (5-HT2A receptor [3]; Gq dissociation): 20- to 30 fold

COc1cc(CC(C)N)c(OC)cc1C (stereo not shown) [DOM, 2,5-dimethoxy-4-methyl-amphetamine, reference compound]
efficacy (5-HT2A receptor [4]): 103% | dose producing classic hallucinogen effects (humans): > 3 mg | dose producing detectable psychoactive, sub-hallucinogenic effects (humans): 1 to 3 mg | potency relative to mescaline in humans (humans; per oral administration ref 6): approximately 100 times | Emax (5-HT2A receptor [3]; read-out: Emax (Gq)): 96%

CCCc1cc(OC)c(CC(C)N)cc1OC (stereo not shown) [DOPR, reference compound]
dose of peak (maximum) HTR (mice [1]; s.c.): 1 mg/kg | time to maximum HTR frequency post-drug administration (mice [1]; s.c.): 10 min | increase in Gq dissociation potency compared to DOM (5-HT2A receptor [3]; Gq dissociation): 20- to 30 fold | time in the center of the arena (mice [17]): trend for spending less time in the center of the arena

CCC(N)Cc1cc(OC)c(I)cc1OC (stereo not shown) [iodo-Ariadne]
decrease in potency versus the alpha-methyl (DOx) counterpart (5-HT2A receptor [4]): 5 fold | drop in efficacy versus the alpha-methyl (DOx) counterpart (5-HT2A receptor [4]): 20% | increase in potency compared to Ariadne (5-HT2A receptor [3]; Gq dissociation): > 10 fold | loss in efficacy versus the alpha-methyl (DOx) counterpart (5-HT2A receptor [3]; Gq dissociation): 10% | decrease in potency versus the alpha-methyl (DOx) counterpart (5-HT2A receptor [3]): 10 fold | pEC50 (5-HT2A receptor [3]; read-out: EC50 (Gq), Gq dissociation BRET): 7.80

CN(C)CCc1c[nH]c2cccc(O)c12 [psilocin]
greater signaling potency in comparison to 6F-DET (5-HT2A receptors [5]): 15 fold | signaling efficacy (5-HT2A receptors [5]; depending on the specific readout): 50-70% | greater affinity in comparison to 6F-DET (5-HT2C receptors): 10 fold | HTR counts (mice [18]): 15-25 HTR events per 15 min

CN(C)CCc1c[nH]c2cccc(OP(=O)(O)O)c12 [psilocybin]
HTR counts (mice [18]): 15-25 HTR events per 15 min

— PMC10147382 (ACS chemical neuroscience, 2022)
